Paper PMC3747510 (Scientific Reports, 2013)

Assays:
A549 = experiment: Cell proliferation assay; type: cell-based; conditions: Homo sapiens, A549, read-out: IC50, Human cell lines, A549
How it was run: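 Cells in DMEM/10% FBS, 37°C, 5% CO2. Seeded from 1 × 10^5 cells/mL and allowed to adhere overnight. Test compound added at 2.5–100 μg/mL (0.5% DMSO final), five wells per concentration. Incubated 0, 24, 48 or 72 h, then 4 h with MTS/PMS (20:1), and A492 read. DMSO and medium-only controls. IC50 by nonlinear regression against log concentration.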

yeast cytosolic LeuRS = molecular target: T1, yeast cytosolic LeuRS (Saccharomyces cerevisiae, UniProt P26637); experiment: Aminoacylation by yeast cytosolic LeuRS; type: biochemical; conditions: 100 μM ZCL039
T1 sequence (P26637 1-1090): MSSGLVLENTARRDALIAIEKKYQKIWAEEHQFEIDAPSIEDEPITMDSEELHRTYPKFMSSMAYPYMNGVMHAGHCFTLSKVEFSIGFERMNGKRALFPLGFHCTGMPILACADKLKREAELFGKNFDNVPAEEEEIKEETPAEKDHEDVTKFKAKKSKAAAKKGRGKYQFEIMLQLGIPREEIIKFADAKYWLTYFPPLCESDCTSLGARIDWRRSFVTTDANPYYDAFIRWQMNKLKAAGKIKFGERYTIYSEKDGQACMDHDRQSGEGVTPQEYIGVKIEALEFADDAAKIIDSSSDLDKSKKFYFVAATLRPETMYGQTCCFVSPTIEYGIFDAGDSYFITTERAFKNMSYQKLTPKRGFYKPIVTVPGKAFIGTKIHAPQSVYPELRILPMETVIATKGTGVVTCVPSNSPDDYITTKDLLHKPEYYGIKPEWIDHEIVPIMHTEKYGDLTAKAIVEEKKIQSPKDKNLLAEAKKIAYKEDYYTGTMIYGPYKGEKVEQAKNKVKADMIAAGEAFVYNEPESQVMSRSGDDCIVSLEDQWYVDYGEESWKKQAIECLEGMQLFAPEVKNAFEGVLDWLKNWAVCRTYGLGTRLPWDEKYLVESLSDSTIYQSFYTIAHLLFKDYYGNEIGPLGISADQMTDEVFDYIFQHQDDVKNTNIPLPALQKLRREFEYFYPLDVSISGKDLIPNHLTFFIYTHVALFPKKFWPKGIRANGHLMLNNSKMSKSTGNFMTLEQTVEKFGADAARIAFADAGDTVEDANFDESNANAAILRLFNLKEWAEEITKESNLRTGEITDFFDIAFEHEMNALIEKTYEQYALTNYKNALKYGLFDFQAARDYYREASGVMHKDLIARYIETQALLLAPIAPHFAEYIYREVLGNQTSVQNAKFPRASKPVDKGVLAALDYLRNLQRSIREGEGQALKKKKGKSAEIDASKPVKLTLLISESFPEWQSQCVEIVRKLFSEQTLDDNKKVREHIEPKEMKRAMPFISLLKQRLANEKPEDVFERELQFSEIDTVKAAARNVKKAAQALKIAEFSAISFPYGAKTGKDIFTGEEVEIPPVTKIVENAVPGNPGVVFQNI

SpLeuRS D344A = molecular target: T2, SpLeuRS D344A (Streptococcus pneumoniae serotype 4, UniProt Q97SS0, D344A); experiment: Aminoacylation by SpLeuRS D344A mutant; type: biochemical; conditions: 50 μM ZCL039
T2 sequence (Q97SS0 1-833 D344A): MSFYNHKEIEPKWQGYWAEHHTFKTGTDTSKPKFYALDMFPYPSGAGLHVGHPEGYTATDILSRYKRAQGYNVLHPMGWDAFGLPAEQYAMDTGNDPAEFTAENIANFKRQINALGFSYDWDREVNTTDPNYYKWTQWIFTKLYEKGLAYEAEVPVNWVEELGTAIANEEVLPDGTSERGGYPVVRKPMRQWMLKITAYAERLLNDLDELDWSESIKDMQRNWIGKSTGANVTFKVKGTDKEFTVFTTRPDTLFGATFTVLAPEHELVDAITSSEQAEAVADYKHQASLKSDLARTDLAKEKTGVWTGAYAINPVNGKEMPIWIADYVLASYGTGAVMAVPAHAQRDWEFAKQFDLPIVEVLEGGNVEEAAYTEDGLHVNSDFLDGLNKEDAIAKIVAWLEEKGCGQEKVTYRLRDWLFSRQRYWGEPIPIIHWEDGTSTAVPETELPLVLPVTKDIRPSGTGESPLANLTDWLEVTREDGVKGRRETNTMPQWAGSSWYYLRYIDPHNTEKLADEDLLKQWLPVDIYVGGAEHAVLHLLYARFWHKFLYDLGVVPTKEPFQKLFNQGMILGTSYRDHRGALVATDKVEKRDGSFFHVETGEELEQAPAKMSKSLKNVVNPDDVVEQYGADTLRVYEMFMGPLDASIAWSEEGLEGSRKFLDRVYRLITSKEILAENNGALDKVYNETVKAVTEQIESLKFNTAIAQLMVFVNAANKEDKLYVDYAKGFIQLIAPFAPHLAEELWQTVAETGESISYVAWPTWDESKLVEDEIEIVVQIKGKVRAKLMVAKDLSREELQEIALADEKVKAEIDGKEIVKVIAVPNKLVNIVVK
How it was run: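 Aminoacylation at 37°C, started with 4 mM ATP. Point mutants were made by site-directed mutagenesis. The MmLinker chimera has CP1 Lys226–Thr411 replaced by a nonapeptide. Means of three independent experiments.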

## OB1OCc2ccc(C(O)c3ccccc3)cc21 (stereo not drawn) [ZCL039, [6-(1-phenyl-1-hydroxylmethyl)]-1,3-dihydro-1-hydroxy-2,1-benzoxaborole]
A549
  IC50: > 200 µM
Yeast cytosolic LeuRS
  Activity against yeast cytosolic LeuRS aminoacylation: little effect
SpLeuRS D344A
  Effect of D344A mutation on sensitivity of SpLeuRS to ZCL039: reduced the sensitivity
